Test results as given in ChEMBL document CHEMBL3853360, “Combined Interactions with I1-, I2-Imidazoline Binding Sites and α2-Adrenoceptors To Manage Opioid Addiction” (ACS Med Chem Lett, 2016).
Activity calls are given as the source filed them. No cut-off for these calls is given here.

Tests used:
[1] = Reduction in morphine dependence expression in CD1 mouse assessed as inhibition of naloxone-precipitated forepaw tremor frequency at 10 mg/kg, ip administered acutely 15 mins prior to naloxone challenge relative to control; format: functional, organism-based
[2] = tested on: Mus musculus; experiment: Reduction in morphine dependence acquisition in CD1 mouse assessed as inhibition of naloxone-precipitated rearing frequency at 5 mg/kg, ip administered 15 mins prior to each morphine challenge relative to control; format: functional
How it was run: (§1)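 Mice received i.p. test compound (5 or 10 mg/kg) 15 min before each of repeated morphine injections, with vehicle and morphine-only controls. Withdrawal was then precipitated with naloxone. Jumping frequency and somatic signs (rearing, forepaw tremor, teeth chattering; summed frequency) were scored and compared with the morphine group. Data are mean ± SEM of 6–10 animals.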

[3] = tested on: Mus musculus; experiment: Reduction in morphine dependence acquisition in CD1 mouse assessed as inhibition of naloxone-precipitated rearing frequency at 10 mg/kg, ip administered 15 mins prior to each morphine challenge relative to control; format: functional; how it was run: as §1
[4] = tested on: Mus musculus; experiment: Reduction in morphine dependence acquisition in CD1 mouse assessed as inhibition of naloxone-precipitated forepaw tremor frequency at 10 mg/kg, ip administered 15 mins prior to each morphine challenge relative to control; format: functional; how it was run: as §1
[5] = Displacement of [3H]-2-BFI from I2 receptor imidazoline binding site in Sprague-Dawley rat brain membranes after 30 mins by liquid scintillation counting; format: cell membranes, Membrane
How it was run: (§2)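 Radioligand competition binding with pKi determined by displacement. I1 sites: [125I]-p-iodoclonidine on rat kidney membranes. I2 sites: [3H]-2-BFI on rat brain membranes. α2-ARs: [3H]-RX821002 on rat brain membranes.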

[6] = tested on: Mus musculus; experiment: Reduction in morphine dependence acquisition in CD1 mouse assessed as inhibition of naloxone-precipitated forepaw tremor frequency at 5 mg/kg, ip administered 15 mins prior to each morphine challenge relative to control; format: functional; how it was run: as §1
[7] = Reduction in morphine dependence expression in CD1 mouse assessed as inhibition of naloxone-precipitated jumping at 10 mg/kg, ip administered acutely 15 mins prior to naloxone challenge relative to control; format: functional, organism-based
[8] = tested on: Mus musculus; experiment: Reduction in morphine dependence acquisition in CD1 mouse assessed as inhibition of naloxone-precipitated teeth chattering frequency at 10 mg/kg, ip administered 15 mins prior to each morphine challenge relative to control; format: functional; how it was run: as §1
[9] = Reduction in morphine dependence expression in CD1 mouse assessed as inhibition of naloxone-precipitated teeth chattering frequency at 5 mg/kg, ip administered acutely 15 mins prior to naloxone challenge relative to control; format: functional, organism-based
[10] = target: Nischarin (Rattus norvegicus, UniProt Q4G017); experiment: Displacement of [125I]-p-iodoclonidine from I1 receptor imidazoline binding site in Sprague-Dawley rat kidney cell membranes after 30 mins by liquid scintillation counting; how it was run: as §2
[11] = Reduction in morphine dependence expression in CD1 mouse assessed as inhibition of naloxone-precipitated rearing frequency at 5 mg/kg, ip administered acutely 15 mins prior to naloxone challenge relative to control; format: functional, organism-based
[12] = Reduction in morphine dependence expression in CD1 mouse assessed as inhibition of naloxone-precipitated rearing frequency at 10 mg/kg, ip administered acutely 15 mins prior to naloxone challenge relative to control; format: functional, organism-based
[13] = tested on: Mus musculus; experiment: Reduction in morphine dependence acquisition in CD1 mouse assessed as inhibition of naloxone-precipitated teeth chattering frequency at 5 mg/kg, ip administered 15 mins prior to each morphine challenge relative to control; format: functional; how it was run: as §1
[14] = tested on: Mus musculus; experiment: Reduction in morphine dependence acquisition in CD1 mouse assessed as inhibition of naloxone-precipitated jumping at 10 mg/kg, ip administered 15 mins prior to each morphine challenge; format: functional, organism-based
How it was run: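 Acquisition protocol in mice given repeated morphine. Test drug at 5 or 10 mg/kg i.p. was given 15 min before each morphine injection. Withdrawal was then precipitated with naloxone and jumping frequency counted. Data are mean ± SEM of 6–10 animals, compared with the morphine group.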

[15] = Reduction in morphine dependence expression in CD1 mouse assessed as inhibition of naloxone-precipitated forepaw tremor frequency at 5 mg/kg, ip administered acutely 15 mins prior to naloxone challenge relative to control; format: functional, organism-based
[16] = Reduction in morphine dependence expression in CD1 mouse assessed as inhibition of naloxone-precipitated teeth chattering frequency at 10 mg/kg, ip administered acutely 15 mins prior to naloxone challenge relative to control; format: functional, organism-based
[17] = target: T1, Adrenergic receptor alpha-2 (Rattus norvegicus, UniProt P22086+P19328+P22909); experiment: Displacement of [3H]-RX 821002 from alpha2-AR in Sprague-Dawley rat brain membranes after 30 mins by liquid scintillation counting; format: cell membranes, Membrane; how it was run: as §2
T1 sequence (P22086 whole entry): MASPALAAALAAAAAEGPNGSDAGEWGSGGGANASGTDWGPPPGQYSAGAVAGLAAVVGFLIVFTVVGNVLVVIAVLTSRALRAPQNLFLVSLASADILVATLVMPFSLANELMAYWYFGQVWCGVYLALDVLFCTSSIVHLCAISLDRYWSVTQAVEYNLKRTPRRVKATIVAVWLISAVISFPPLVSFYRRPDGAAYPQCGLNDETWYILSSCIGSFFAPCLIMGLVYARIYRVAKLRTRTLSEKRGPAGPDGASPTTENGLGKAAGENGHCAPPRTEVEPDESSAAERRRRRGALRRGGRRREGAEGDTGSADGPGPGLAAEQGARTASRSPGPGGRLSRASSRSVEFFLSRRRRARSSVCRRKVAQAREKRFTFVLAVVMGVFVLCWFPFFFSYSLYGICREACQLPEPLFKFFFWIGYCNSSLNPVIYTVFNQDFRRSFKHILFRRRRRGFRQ
T1 sequence (P19328 whole entry): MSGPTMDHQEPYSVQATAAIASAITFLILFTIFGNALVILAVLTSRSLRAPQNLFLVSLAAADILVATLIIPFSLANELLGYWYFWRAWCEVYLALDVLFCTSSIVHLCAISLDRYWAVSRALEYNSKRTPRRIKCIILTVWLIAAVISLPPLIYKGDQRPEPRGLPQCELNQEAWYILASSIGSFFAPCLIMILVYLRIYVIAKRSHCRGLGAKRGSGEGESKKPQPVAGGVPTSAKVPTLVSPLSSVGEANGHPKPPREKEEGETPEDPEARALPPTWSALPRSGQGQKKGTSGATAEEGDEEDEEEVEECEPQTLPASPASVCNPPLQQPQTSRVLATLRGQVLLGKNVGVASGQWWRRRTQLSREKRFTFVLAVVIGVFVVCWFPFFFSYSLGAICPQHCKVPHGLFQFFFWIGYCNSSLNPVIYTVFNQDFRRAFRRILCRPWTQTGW
T1 sequence (P22909 whole entry): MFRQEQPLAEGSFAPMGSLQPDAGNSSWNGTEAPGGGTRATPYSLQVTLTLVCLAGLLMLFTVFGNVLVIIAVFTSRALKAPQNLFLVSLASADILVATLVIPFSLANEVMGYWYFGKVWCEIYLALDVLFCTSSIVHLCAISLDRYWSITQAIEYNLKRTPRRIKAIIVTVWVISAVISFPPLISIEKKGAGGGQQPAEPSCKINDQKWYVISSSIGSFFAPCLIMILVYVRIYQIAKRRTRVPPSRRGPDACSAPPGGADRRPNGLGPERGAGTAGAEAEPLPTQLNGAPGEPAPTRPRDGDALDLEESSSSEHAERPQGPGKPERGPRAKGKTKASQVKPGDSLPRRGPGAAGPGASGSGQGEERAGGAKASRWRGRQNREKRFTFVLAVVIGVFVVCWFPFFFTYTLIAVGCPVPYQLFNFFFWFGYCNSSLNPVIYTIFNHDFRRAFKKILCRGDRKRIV

[18] = target: T2, Alpha-2B adrenergic receptor (Homo sapiens) (UniProt P18089); experiment: Agonist activity at human alpha2b-AR expressed in CHO cells assessed as rate of acidification after 240 mins by cytosensor microphysiometric analysis relative to (-)-noradrenaline; format: cell-based
T2 sequence (whole entry): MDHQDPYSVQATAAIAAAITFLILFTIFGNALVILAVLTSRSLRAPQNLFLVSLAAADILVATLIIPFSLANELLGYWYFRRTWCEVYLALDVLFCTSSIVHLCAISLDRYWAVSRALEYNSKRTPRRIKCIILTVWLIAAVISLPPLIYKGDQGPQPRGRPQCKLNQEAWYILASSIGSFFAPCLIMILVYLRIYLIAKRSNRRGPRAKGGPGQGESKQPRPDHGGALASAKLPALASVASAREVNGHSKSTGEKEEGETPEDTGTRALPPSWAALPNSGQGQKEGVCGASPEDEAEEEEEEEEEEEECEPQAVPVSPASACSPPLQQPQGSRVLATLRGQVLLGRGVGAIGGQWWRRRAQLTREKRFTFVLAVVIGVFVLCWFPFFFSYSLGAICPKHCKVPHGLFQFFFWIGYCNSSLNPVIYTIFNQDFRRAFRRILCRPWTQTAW
How it was run: (§3)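 Functional assay in CHO cells stably expressing a single human α2-AR subtype (α2A, α2B or α2C), read on a Cytosensor microphysiometer. Outputs are pEC50, intrinsic activity and, for antagonism, pKb. Intrinsic activity is expressed as a fraction of the full agonist (−)-noradrenaline, set at 1. Values are mean ± SEM of 3–5 separate experiments.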

[19] = target: T3, Alpha-2C adrenergic receptor (Homo sapiens) (UniProt P18825); experiment: Agonist activity at human alpha2c-AR expressed in CHO cells assessed as rate of acidification after 240 mins by cytosensor microphysiometric analysis relative to (-)-noradrenaline; format: cell-based; how it was run: as §3
T3 sequence (whole entry): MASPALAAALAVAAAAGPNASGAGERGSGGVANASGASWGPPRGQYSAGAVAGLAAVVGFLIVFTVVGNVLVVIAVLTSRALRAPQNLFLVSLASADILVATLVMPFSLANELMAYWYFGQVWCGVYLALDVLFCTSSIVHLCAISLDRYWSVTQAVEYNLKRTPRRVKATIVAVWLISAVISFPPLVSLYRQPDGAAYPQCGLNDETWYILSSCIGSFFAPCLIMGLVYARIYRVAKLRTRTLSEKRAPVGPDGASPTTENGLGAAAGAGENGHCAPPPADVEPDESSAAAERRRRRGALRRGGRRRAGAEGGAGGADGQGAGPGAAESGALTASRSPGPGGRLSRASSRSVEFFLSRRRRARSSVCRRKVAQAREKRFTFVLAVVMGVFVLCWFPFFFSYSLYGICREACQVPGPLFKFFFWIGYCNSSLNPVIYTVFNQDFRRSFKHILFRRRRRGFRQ

[20] = target: T4, Alpha-2B adrenergic receptor (Homo sapiens, UniProt P18089); experiment: Agonist activity at human alpha2b-AR expressed in CHO cells assessed as rate of acidification after 240 mins by cytosensor microphysiometric analysis; format: cell-based; how it was run: as §3
T4 sequence (P18089 whole entry): T2 sequence (whole entry)

[21] = target: T5, Alpha-2C adrenergic receptor (Homo sapiens, UniProt P18825); experiment: Agonist activity at human alpha2c-AR expressed in CHO cells assessed as rate of acidification after 240 mins by cytosensor microphysiometric analysis; format: cell-based; how it was run: as §3
T5 sequence (P18825 whole entry): T3 sequence (whole entry)

[22] = target: T6, Alpha-2A adrenergic receptor (Homo sapiens, UniProt P08913); experiment: Agonist activity at human alpha2a-AR expressed in CHO cells assessed as rate of acidification after 240 mins by cytosensor microphysiometric analysis; format: cell-based; how it was run: as §3
T6 sequence (P08913 whole entry): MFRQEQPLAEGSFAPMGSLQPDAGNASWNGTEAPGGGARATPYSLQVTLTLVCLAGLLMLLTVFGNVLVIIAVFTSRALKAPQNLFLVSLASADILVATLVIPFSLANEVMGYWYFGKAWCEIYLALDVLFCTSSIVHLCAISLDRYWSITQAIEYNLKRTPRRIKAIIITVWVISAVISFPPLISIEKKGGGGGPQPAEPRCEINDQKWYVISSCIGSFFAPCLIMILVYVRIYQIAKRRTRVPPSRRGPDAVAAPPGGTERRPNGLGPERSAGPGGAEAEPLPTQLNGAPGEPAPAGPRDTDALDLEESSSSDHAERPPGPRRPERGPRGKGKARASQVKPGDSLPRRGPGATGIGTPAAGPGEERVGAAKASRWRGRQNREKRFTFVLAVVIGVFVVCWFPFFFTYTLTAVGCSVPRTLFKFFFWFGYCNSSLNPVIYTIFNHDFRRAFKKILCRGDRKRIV

[23] = target: T7, Alpha-2A adrenergic receptor (Homo sapiens) (UniProt P08913); experiment: Antagonist activity at human alpha2a-AR expressed in CHO cells assessed as inhibition of (-)-noradrenaline-induced acidification rate after 240 mins by cytosensor microphysiometric analysis; format: cell-based; how it was run: as §3
T7 sequence (whole entry): T6 sequence (P08913 whole entry)

[24] = Displacement of [3H]idazoxan from I2 receptor imidazoline binding site in rabbit kidney membranes after 45 mins by […]; format: cell membranes, Oryctolagus cuniculus, Membrane
[25] = species: Homo sapiens; experiment: Selectivity ratio of agonist activity at I1 receptor imidazoline binding site (unknown origin) to agonist activity at alpha2-AR (unknown origin)

Chain of Nischarin (Q4G017 whole entry): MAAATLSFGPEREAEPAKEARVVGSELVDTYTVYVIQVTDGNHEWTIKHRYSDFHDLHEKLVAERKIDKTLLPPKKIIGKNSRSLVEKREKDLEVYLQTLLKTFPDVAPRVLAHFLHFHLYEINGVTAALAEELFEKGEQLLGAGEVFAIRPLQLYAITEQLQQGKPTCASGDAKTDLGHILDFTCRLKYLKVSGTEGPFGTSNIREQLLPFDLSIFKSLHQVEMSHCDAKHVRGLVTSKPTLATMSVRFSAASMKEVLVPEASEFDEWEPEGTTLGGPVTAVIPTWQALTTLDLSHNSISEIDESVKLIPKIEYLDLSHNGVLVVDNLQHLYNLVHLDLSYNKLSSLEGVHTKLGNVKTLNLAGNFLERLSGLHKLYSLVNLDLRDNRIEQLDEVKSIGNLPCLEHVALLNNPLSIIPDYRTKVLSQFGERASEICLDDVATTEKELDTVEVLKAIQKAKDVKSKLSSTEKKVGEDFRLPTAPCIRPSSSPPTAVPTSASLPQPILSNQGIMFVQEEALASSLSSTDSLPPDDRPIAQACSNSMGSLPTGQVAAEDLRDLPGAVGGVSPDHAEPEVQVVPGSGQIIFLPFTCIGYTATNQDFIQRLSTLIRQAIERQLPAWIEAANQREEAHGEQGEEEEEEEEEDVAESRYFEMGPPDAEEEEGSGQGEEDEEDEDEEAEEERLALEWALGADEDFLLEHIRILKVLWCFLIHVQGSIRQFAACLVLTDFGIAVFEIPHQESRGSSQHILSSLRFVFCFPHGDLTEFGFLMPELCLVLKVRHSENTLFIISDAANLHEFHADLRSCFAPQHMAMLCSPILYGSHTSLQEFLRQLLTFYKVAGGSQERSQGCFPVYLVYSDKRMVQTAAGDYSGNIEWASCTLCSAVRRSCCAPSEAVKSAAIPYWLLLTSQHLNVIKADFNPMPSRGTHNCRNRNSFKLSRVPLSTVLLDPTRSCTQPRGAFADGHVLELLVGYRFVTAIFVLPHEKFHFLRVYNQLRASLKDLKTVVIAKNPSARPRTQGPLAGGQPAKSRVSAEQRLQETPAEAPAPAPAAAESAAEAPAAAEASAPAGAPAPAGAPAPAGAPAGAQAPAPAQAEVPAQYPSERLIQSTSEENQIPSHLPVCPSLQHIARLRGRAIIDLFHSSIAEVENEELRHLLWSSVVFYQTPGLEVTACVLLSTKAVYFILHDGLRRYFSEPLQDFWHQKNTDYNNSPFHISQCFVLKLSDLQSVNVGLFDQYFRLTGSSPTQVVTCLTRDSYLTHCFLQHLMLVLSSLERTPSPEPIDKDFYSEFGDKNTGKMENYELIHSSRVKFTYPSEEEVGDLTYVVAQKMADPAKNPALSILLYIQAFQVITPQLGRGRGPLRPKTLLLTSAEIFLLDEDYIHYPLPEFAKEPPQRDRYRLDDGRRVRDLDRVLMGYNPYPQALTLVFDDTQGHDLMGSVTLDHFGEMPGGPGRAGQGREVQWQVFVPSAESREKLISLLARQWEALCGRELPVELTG

SMILES | pKi [5] | Ki [10] [nM] | pKi [17] | Intrinsic activity [18] | Intrinsic activity [19] | EC50 [20] [nM] | EC50 [21] [nM] | also measured
Cc1ccccc1/C=C/C1=NCCN1 | 9.11 | 17.8 | < 6 |  |  |  |  | inhibition [1]: 50%; inhibition in vivo at 5 mg/kg [2]: 34%; inhibition in vivo at 10 mg/kg [3]: 46%; inhibition in vivo at 10 mg/kg [4]: 46%; inhibition in vivo at 5 mg/kg [6]: 34%; inhibition [7]: 90%; inhibition in vivo at 10 mg/kg [8]: 46%; inhibition [9]: 50%; inhibition [11]: 50%; inhibition [12]: 50%; inhibition in vivo at 5 mg/kg [13]: 34%; inhibition [14]: Active; inhibition [15]: 50%; inhibition [16]: 50%
c1ccc(-c2ccccc2NCC2=NCCN2)cc1 | 6.1 | 1.41 | 6.75 | 0.5 | 0.8 | 955 | 148 | EC50 [22]: 63.1 nM
C=CCc1ccccc1/C=C/C1=NCCN1 | 8.3 | 69.2 | < 6 |  |  |  |  | 
C=CCc1ccccc1NCC1=NCCN1 | 7.85 | 3.98 | 6.79 | 0.5 | 0.8 | 2510 | 158 | pKb [23]: 6.77
c1ccc(NCC2=NCCN2)cc1 [PHENAMAZOLINE] |  |  |  |  |  |  |  | pKi [24]: 7.48
Clc1cccc(Cl)c1NC1=NCCN1 |  |  |  |  |  |  |  | Selectivity ratio [25]: 4
